Compound activity deposited in PubChem BioAssay by several laboratories.
In the library only some 1.6% were active in any assay of this set; here they are far more common.
SUMO HTRF inh = inhibitors of in vitro SUMOylation cascade, primary screen, biochemical, HTRF, uHTS. 290,000 compounds, 0.36% hits. SUMO-conjugating enzyme UBC9 (Homo sapiens), P63279. HTRF SUMOylation assay, SAE1/SAE2 + UBC9. inhibition, % at 35 µM; in the data active means inhibition above about 50%, passing the limit was not always enough
TbMetRS inhib = T. brucei MetRS inhibitors, primary screen, biochemical, luminescence; methionyl-tRNA synthetase (Trypanosoma brucei brucei); purified T. brucei MetRS, ATP depletion, Kinase-Glo luminescence; inhibition, % at 11.9 µM; 360,000 compounds, 0.4% hits; AID 624268, 2012;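 active means inhibition above a per-plate cutoff of the control wells' mean inhibition plus 3 SD, cut at about 5.5% in these data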;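 further: 0% = DMSO wells median and 100% = median of wells with control inhibitor compound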
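Material: parasite MetRS enzyme / Replication: singlicate, one well per compound / Signal: luminescence of leftover ATP / Schedule: 2 h aminoacylation at 25 °C after 15 min preincubation / Medium: HEPES-MgCl2-KCl buffer plus DTT, spermine, BSA, pyrophosphatase / Doses: 11.9 µM single point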
p47phox inh = p47phox/p22phox peptide binding inhibitors, primary screen, biochemical, uHTS, NADPH oxidase regulatory subunit; Neutrophil cytosol factor 1 (Homo sapiens), P14598; 220,000 compounds, 0.53% hits; fluorescence polarization, 2 h; inhibition, % at 24.7 µM;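 active means inhibition above about 30%, limit read from the data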;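 further: 0% = p47phox with labelled peptide and 100% = labelled peptide alone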
Target sequence (P14598 whole entry, looked up): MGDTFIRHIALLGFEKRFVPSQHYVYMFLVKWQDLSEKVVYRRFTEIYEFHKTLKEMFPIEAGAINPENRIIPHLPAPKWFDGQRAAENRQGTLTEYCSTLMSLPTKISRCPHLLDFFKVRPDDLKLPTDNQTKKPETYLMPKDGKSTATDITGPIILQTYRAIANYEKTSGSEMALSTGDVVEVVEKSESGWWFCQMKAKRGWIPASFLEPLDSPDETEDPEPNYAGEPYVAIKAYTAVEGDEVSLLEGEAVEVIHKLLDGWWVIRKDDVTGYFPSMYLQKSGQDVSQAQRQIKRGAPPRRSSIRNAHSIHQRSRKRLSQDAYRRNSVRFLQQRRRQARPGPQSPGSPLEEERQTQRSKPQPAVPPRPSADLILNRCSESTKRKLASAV
p97 inhibitor = inhibitors of human p97 ATPase, primary screen, biochemical. recombinant p97 ATPase, Kinase-Glo ATP luminescence, 3 h. AID 1481, 2009. inhibition, % at 8 µM. Transitional endoplasmic reticulum ATPase (Homo sapiens), P55072. 220,000 compounds, 0.42% hits;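 further: 0% = DMSO vehicle and 100% = wells lacking enzyme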
14-3-3 Bad PPI = inhibitors of 14-3-3 zeta/Bad binding, primary screen, biochemical, TR-FRET, bovine 14-3-3 zeta. 14-3-3 protein zeta/delta (Bos taurus), P63103. TR-FRET 14-3-3zeta/Dy647-pBad peptide displacement, 1 h. inhibition, % at 21.7 µM. 220,000 compounds, 0.71% hits;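 active means inhibition above about 70%, limit read from the data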;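 further: 0% = full 14-3-3 plus peptide FRET controls and 100% = background without 14-3-3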
Target sequence (P63103 whole entry, looked up): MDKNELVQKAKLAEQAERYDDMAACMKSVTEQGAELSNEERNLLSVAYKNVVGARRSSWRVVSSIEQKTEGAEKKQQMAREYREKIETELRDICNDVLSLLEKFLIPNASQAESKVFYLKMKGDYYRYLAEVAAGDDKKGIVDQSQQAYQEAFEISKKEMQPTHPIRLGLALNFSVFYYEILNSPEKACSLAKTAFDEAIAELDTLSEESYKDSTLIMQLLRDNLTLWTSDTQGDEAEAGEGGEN
eIF4E-4G inh = eIF4E–eIF4G protein interaction inhibitors, primary screen, biochemical, uHTS, TR-FRET, eIF4GI fragment. 220,000 compounds, 0.37% hits. inhibition, % at 21.7 µM. TR-FRET eIF4E-eIF4GI(517-606) binding, 2 h;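 active means inhibition above about 30%, limit read from the data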;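 further: 0% = full FRET control wells and 100% = background wells lacking eIF4GI fragment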
Tb MetRS conf = T. brucei MetRS inhibitors, confirmation, biochemical, luminescence | shares compounds with TbMetRS inhib | T. brucei MetRS enzyme, luminescence (ATP depletion) | inhibition, % at 11.9 µM | 1,400 compounds, 93% hits; in the data active means inhibition above about 7%
Jurkat cytotox = Jurkat T cell cytotoxicity, cytotoxicity control for T. brucei MetRS inhibitor project, luminescence, high throughput | shares compounds with TbMetRS inhib | Jurkat cells viability, ATP luminescence | inhibition, % at 8.3 µM | 1,400 compounds, 12% hits;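 further: 0% = vehicle and 100% = reference inhibitor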
TbMetRS FP orth = T. brucei MetRS inhibitors, orthogonal assay for T. brucei MetRS inhibitor project, biochemical, fluorescence polarization; shares compounds with TbMetRS inhib; purified T. brucei MetRS; inhibition, % at 11.9 µM; 1,400 compounds, 44% hits; AID 651607, 2012; in the data active means inhibition above about 17%;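 further: 0% = vehicle wells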
An asterisk follows results filed as active; / = no result shown. Unless noted, no stated cut-off is given here; in the data, active means inhibition above about 15%; inactive means the rest.

SMILES | SUMO HTRF inh | TbMetRS inhib | p47phox inh | p97 inhibitor | 14-3-3 Bad PPI | eIF4E-4G inh | Tb MetRS conf | Jurkat cytotox | TbMetRS FP orth
Cc1ccc(S(=O)(=O)N2CCN(C(=O)COC(=O)CSc3ccc(C)c(C)c3)CC2)c(C)c1 | / | 0.3 | / | / | / | / | / | / | /
COc1cccc(NC(=O)CSc2nnc3c(n2)[nH]c2ccc(C)cc23)c1 | 3.2 | 79.8* | / | / | / | / | 96.2* | 4.2 | 93.2*
COc1cccc(CNC(=O)CSc2nnc3c(n2)[nH]c2ccc(C)cc23)c1 | 21.1 | 18.6* | / | / | / | / | 78.5* | 4.5 | 46.1*
O=C(CNS(=O)(=O)c1ccc([N+](=O)[O-])cc1)N/N=C\c1ccc(O)cc1 | 17.1 | 0.1 | / | / | / | / | / | / | /
COc1ccc(C2CC(c3ccc(Cl)cc3Cl)Nc3nc(N)nn32)cc1 (centres undefined) | -17.7 | 7.5* | 4.0 | -0.8 | 4.8 | -3.0 | 14.5* | -4.5 | 0.3
CN1CC(=O)N2C(c3ccc(Cl)cc3)c3[nH]c4ccccc4c3C[C@H]2C1=O (some centres undefined) | -14.8 | 7.2* | / | / | / | / | 17.9* | 42.6* | 0.0
COCCN(Cc1ccccc1)C(=O)c1cccc(S(=O)(=O)N2CCN(Cc3ccccc3)CC2)c1 | / | -0.2 | / | / | / | / | / | / | /
COc1ccccc1C(=O)NC(=O)CSc1nnc(N)s1 | / | -0.3 | / | / | / | / | / | / | /
O=C(NCc1nc2ccccc2[nH]1)C1=C[C@H](c2ccccc2)C[C@H](OCc2ccc(CO)cc2)O1 | -7.7 | 31.0* | 3.5 | 5.2 | -4.3 | -0.2 | 75.0* | 0.8 | 38.2*
O=C1NC[C@H](CCCCN2C[C@H](Cc3ccc(O)cc3)N(CCc3ccccc3)C(=O)C2=O)N(CCC2CCCCC2)C1=O | / | -0.5 | / | / | / | / | / | / | /
CCCCCCCCCC1NC(C(=O)O)Cc2c1[nH]c1ccccc21 (centres undefined) | / | 70.3* | / | / | / | / | 93.0* | -5.7 | 73.6*
CC(C)(C)c1ccc(/C=N/NC(=S)Nc2cccnc2)cc1 | 6.4 | / | 0.9 | -3.9 | -14.6 | -1.1 | / | / | /
COc1ccc(-c2nc(CS(=O)(=O)CC(=O)Nc3ccc(Cl)cc3)c(C)o2)cc1 | 12.4 | 12.2* | -0.2 | 3.1 | 12.5 | 7.9 | 34.2* | 45.9* | 26.0*
O=C(NCc1cccc(C(F)(F)F)c1)c1cccc(S(=O)(=O)NCc2ccccc2)c1 | -33.7 | 23.1* | -0.7 | -1.6 | -13.6 | 4.5 | 21.8* | 6.0 | 7.8
C=CCc1cccc(/C=N/NC(=O)CNc2ccccc2)c1O | 9.1 | -0.1 | 6.0 | -0.2 | 1.1 | -3.2 | / | / | /
O=C(CNC(=O)c1ccc(Cl)cc1Cl)Nc1ccc(F)cc1 | 3.2 | 10.3* | 5.3 | -3.1 | -3.7 | -14.2 | 26.7* | -1.2 | 13.9
Oc1ccc(Nc2ncnc3c2oc2ccccc23)cc1 | -2.0 | -0.4 | / | / | / | / | / | / | /
C[C@H](NC(=O)C1CCN(C(=O)[C@@H]2CCCN2C(=O)OC(C)(C)C)CC1)C(=O)NCc1ccc(F)cc1 | / | -1.6 | / | / | / | / | / | / | /
COc1ccccc1OCC(=O)Nc1cccc(S(=O)(=O)NC2=NCCCCC2)c1 | / | 0.4 | / | / | / | / | / | / | /
CSc1ccccc1N=Cc1nc(-c2ccccc2)oc1O | 10.7 | 0.2 | -12.6 | -7.7 | -1.6 | 1.8 | / | / | /
O=C(NNC(=O)c1cc(-c2cccnc2)nc2ccccc12)Nc1ccc(Cl)cc1 | 0.2 | 20.1* | -1.4 | -2.2 | 7.6 | -1.8 | 31.0* | -7.9 | 21.7*
CCN(CC)S(=O)(=O)c1ccc(OC)c(NC(=O)c2ccc(-n3cncn3)c([N+](=O)[O-])c2)c1 | / | 36.9* | / | / | / | / | 81.4* | 0.9 | 49.7*
Cc1ccc(S(=O)(=O)NNC(=O)Nc2ccc(Cl)c(Cl)c2)cc1 | -1.4 | 11.6* | -12.6 | -1.5 | -5.3 | -6.8 | 12.7* | 0.7 | 10.1
Cc1ccc(-c2nc3cccnc3s2)cc1NC(=O)c1ccco1 | / | -0.5 | / | 4.7 | / | / | / | / | /
O=C(NCc1nc2ccccc2[nH]1)C1=C[C@@H](c2ccc(C(F)(F)F)cc2)C[C@@H](OCc2ccc(CO)cc2)O1 | / | 37.0* | / | / | / | / | 78.6* | -0.5 | 49.0*
SMILES | SUMO HTRF inh | TbMetRS inhib | p47phox inh | p97 inhibitor | 14-3-3 Bad PPI | eIF4E-4G inh | Tb MetRS conf | Jurkat cytotox | TbMetRS FP orth
C[C@H](CO)N1C[C@H](C)[C@@H](CN(C)C(=O)Nc2ccc(C(F)(F)F)cc2)Oc2ccc(NC(=O)Nc3ccccc3)cc2C1=O | / | 6.1* | / | / | / | / | 18.3* | 6.8 | 13.4
Cc1cc(Br)ccc1NC(=O)CNC(=O)c1ccc(-n2cncn2)c([N+](=O)[O-])c1 | / | 26.8* | / | / | / | / | 63.1* | 0.8 | 29.4*
CC1(C(=O)Nc2ccc3c(c2)OCCO3)CN(S(C)(=O)=O)CC(=O)N1CCCn1ccnc1 (centres undefined) | / | -0.9 | / | / | / | / | / | / | /
Cc1ccc(SCCC(=O)N/N=C/c2ccccc2O)cc1 | -1.9 | 17.9* | 0.4 | 2.1 | 8.9 | 3.9 | 80.3* | 12.6 | 51.1*
O=C(NC(=S)NNC(=O)c1cnccn1)c1ccc(Cl)cc1 | -18.0 | 5.9* | -3.7 | -4.7 | -6.6 | -0.6 | 1.8 | 6.1 | -4.6
O=C(CN1CCN(S(=O)(=O)c2cc(C(F)(F)F)ccc2Cl)CC1)N1CCc2ccccc2C1 | / | -0.3 | / | / | / | / | / | / | /
CN(CC(=O)Nc1ccc(Cl)cc1)C(=O)c1ccc(-n2cncn2)c([N+](=O)[O-])c1 | / | 70.1* | / | / | / | / | 100.3* | -2.7 | 84.9*
C[C@@H]1CN([C@@H](C)CO)C(=O)c2cccc(NC(=O)c3nc4ccccc4s3)c2O[C@@H]1CN(C)CC1CC1 | / | -0.3 | / | / | / | / | / | / | /
CC1CCc2c(sc3nc(SCC(=O)NCc4ccco4)nc(N)c23)C1 (centres undefined) | -13.5 | -0.6 | -10.5 | 1.4 | -11.8 | 0.1 | / | / | /
Cc1ncc2c(c1OC(=O)c1ccccc1)COC(C)(C)OC2 | -8.2 | -0.3 | -8.5 | -7.6 | -15.6 | 1.3 | / | / | /
O=[N+]([O-])c1ccc(N2CCCC2)cc1NC1CC1 | -16.2 | -0.3 | 4.4 | -7.6 | 12.1 | -0.9 | / | / | /
CCOC(=O)c1ccc(N2C(=O)c3n[nH]c(C)c3C2c2ccco2)cc1 (centres undefined) | 17.8 | 0.1 | 4.8 | 0.0 | -0.8 | 1.4 | / | / | /
C=CCc1cccc(CNc2nc3ccccc3n2C)c1O | -5.2 | 28.1* | / | / | / | / | 46.0* | -1.3 | 25.7*
OC(CN1CCOCC1)c1ccc(F)cc1 (centres undefined) | 13.1 | -1.4 | -3.2 | -7.7 | 26.7 | -1.9 | / | / | /
